Laboratory results as given in ChEMBL document CHEMBL3120062, “Novel 8-(p-substituted-phenyl/benzyl)xanthines with selectivity for the A2A adenosine receptor possess bronchospasmolytic activity” (Eur J Med Chem, 2014).
pKi: −log10 of the molar value. The source made the active and inactive calls. The rule behind the calls is not given here.

Assays:
Adenosine receptor A2a = Adenosine receptor A2a (Homo sapiens, UniProt P29274); experiment: Displacement of [3H]-NECA from human recombinant adenosine A2A receptor expressed in CHO cell membranes after 3 hrs by microbeta counting analysis
Adenosine receptor A2a, sequence (P29274 whole entry): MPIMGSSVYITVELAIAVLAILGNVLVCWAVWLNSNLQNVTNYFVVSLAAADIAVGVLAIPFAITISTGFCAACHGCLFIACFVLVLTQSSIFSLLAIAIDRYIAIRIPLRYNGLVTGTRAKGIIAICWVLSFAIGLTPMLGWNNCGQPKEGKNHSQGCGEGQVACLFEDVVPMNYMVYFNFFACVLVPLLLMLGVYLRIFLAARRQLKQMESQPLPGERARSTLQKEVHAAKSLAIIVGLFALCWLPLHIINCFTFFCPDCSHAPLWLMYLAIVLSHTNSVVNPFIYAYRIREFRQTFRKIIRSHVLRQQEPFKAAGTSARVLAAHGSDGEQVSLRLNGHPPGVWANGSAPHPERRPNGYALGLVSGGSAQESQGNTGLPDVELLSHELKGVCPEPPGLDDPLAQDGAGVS
Outline: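 Crude membranes (10-50 µg protein) from CHO cells stably expressing the human A2A receptor, in 50 mM Tris/HCl pH 7.4. Incubated with [3H]NECA (10 nM) for 3 h at 25 °C, then filtered, washed with ice-cold buffer and scintillation counted. Nonspecific binding was defined with R-PIA. Ki came from non-linear curve fitting; geometric means of 3–5 experiments.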

Homo sapiens [1] = species on record: Homo sapiens; experiment: Selectivity ratio of Ki for human recombinant adenosine A2B receptor to Ki for human recombinant adenosine A2A receptor
Adenosine receptor A3 = biological target: T1, Adenosine receptor A3 (Homo sapiens, UniProt P0DMS8); experiment: Displacement of [3H]-HEMADO from human recombinant adenosine A3 receptor expressed in CHO cell membranes after 3 hrs by microbeta counting analysis
T1 sequence (P0DMS8 whole entry): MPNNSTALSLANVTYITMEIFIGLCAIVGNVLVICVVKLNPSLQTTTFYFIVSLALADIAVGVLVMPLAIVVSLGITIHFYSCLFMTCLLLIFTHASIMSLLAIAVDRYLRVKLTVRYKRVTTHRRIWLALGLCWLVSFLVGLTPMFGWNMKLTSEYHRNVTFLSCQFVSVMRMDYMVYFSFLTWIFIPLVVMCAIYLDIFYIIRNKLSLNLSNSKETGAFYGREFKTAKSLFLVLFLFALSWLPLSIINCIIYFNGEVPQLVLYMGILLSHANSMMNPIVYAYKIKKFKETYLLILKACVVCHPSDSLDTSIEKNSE
Outline: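 Human A3 receptor in stably transfected CHO cell membranes (10-50 µg protein), resuspended in 50 mM Tris/HCl, 10 mM MgCl2, 1 mM EDTA, pH 8.25. Incubated with [3H]HEMADO (1 nM) for 3 h at 25 °C, then filtered, washed and scintillation counted. Nonspecific binding was defined with R-PIA. Ki came from non-linear curve fitting; geometric means of 3–5 experiments.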

Homo sapiens [2] = species on record: Homo sapiens; experiment: Selectivity ratio of Ki for human recombinant adenosine A1 receptor to Ki for human recombinant adenosine A2A receptor
Cavia porcellus [3] = experiment: Bronchospasmolytic activity in histamine aerosol-induced Dunkin-Hartley guinea pig assessed as duration of jerks at 50 mg/kg, po pretreated for 1 hr followed by histamine aerosol-challenge (reference value: 172 +/- 4 seconds); type: functional
Cavia porcellus [4] = experiment: Bronchospasmolytic activity in histamine aerosol-induced Dunkin-Hartley guinea pig assessed as survival at 50 mg/kg, po pretreated for 1 hr followed by histamine aerosol-challenge relative to control; type: functional
Outline: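 Male Dunkin Hartley guinea pigs (250 ± 30 g), 4 per group, fasted overnight. Each animal was given test drug, theophylline or vehicle at 50 mg/kg by mouth in CMC + distilled water, 1 h before challenge. It was then exposed singly in a histamine chamber to 5 ml of 1% histamine aerosolised over 1 min. Onset, jerk duration, severity and death or survival were recorded. Survival is given as % of the group.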

Adenosine receptor A1 = biological target: T2, Adenosine receptor A1 (Homo sapiens, UniProt P30542); experiment: Displacement of [3H]-CCPA from human recombinant adenosine A1 receptor expressed in CHO cell membranes after 3 hrs by microbeta counting analysis
T2 sequence (P30542 whole entry): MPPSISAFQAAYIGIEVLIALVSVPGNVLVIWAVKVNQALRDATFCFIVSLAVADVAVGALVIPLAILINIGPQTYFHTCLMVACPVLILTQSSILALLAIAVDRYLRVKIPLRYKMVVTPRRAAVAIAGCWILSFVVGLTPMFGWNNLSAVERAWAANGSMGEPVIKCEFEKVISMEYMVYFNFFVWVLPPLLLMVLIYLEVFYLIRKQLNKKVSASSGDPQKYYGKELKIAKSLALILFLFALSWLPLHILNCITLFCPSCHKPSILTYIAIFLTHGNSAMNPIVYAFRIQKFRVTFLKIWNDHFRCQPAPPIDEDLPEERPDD
Outline: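 Human A1 receptor stably expressed in CHO cells. Crude membranes (10-50 µg protein) in 50 mM Tris/HCl pH 7.4 were incubated with [3H]CCPA (1 nM) for 3 h at 25 °C, then filtered, washed with ice-cold buffer and counted by scintillation. Nonspecific binding was defined with theophylline. Ki came from non-linear curve fitting; geometric means of 3–5 experiments.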

Adenosine receptor A2b = biological target: T3, Adenosine receptor A2b (Homo sapiens, UniProt P29275); experiment: Binding affinity to human recombinant adenosine A2B receptor expressed in CHO cell membranes assessed as inhibition of NECA-stimulated adenylyl cyclase activity after 20 mins
T3 sequence (P29275 whole entry): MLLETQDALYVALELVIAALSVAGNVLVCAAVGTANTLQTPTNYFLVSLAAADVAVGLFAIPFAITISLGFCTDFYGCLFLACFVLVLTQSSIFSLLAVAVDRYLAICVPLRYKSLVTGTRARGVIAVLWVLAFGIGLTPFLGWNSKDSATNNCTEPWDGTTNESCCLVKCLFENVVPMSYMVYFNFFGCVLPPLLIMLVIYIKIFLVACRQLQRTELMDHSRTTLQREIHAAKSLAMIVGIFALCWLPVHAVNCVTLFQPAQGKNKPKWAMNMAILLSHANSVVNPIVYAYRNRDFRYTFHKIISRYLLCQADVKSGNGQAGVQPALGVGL
Outline: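 Membranes from CHO cells stably expressing the human A2B receptor, prepared fresh by one 54,000 g spin and used immediately in 50 mM Tris/HCl pH 7.4. Concentration-dependent inhibition of NECA-stimulated adenylyl cyclase was measured with about 150,000 cpm [α-32P]ATP for 20 min. Ki was calculated from IC50 with the Cheng–Prusoff equation. Geometric means of 3–5 experiments.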

Cavia porcellus [5] = experiment: Bronchospasmolytic activity in histamine aerosol-induced Dunkin-Hartley guinea pig assessed as time required for onset of bronchospasm at 50 mg/kg, po pretreated for 1 hr followed by histamine aerosol-challenge (reference value: 67 +/- 2 seconds); type: functional
Homo sapiens [6] = species on record: Homo sapiens; experiment: Selectivity ratio of Ki for human recombinant adenosine A3 receptor to Ki for human recombinant adenosine A2A receptor
Cavia porcellus [7] = experiment: Bronchospasmolytic activity in histamine aerosol-induced Dunkin-Hartley guinea pig assessed as severity of bronchospasm at 50 mg/kg, po pretreated for 1 hr followed by histamine aerosol-challenge; type: functional, organism-based; parameters: dose 50 mg/kg

`Cn1c(=O)c2[nH]c(-c3ccc(OCCC4CCNCC4)cc3)nc2n(C)c1=O` showed a pKi (Adenosine receptor A2a) of 6.54, a Ratio Ki (Homo sapiens [1]) of 10 and a pKi (Adenosine receptor A3) of 5.19. The Ratio Ki (Homo sapiens [2]) was 4.6, the Time (Cavia porcellus [3]) was 22 s and the survival at 50 mg/kg (Cavia porcellus [4]) was 75%. The pKi (Adenosine receptor A1) was 5.88, the pKi (Adenosine receptor A2b) was 5.54 and the Time (Cavia porcellus [5]) was 121 s. For the same compound, the Ratio Ki (Homo sapiens [6]) was 22.

In the case of `Cn1c(=O)c2[nH]c(-c3ccc(OC4CCCC4)cc3)nc2n(C)c1=O`, the pKi (Adenosine receptor A2a) was 7.14, the Ratio Ki (Homo sapiens [1]) was 14 and the pKi (Adenosine receptor A3) was < 5.00. The Ratio Ki (Homo sapiens [2]) was > 420, the Time (Cavia porcellus [3]) was 35 s and the survival at 50 mg/kg (Cavia porcellus [4]) was 50%. For the same compound, the pKi (Adenosine receptor A1) was < 4.52, the pKi (Adenosine receptor A2b) was 6.00 and the Time (Cavia porcellus [5]) was 72 s. The Ratio Ki (Homo sapiens [6]) was > 420.

In the case of `Cn1c(=O)c2[nH]c(-c3ccc(OCCCCl)cc3)nc2n(C)c1=O`, the pKi (Adenosine receptor A2a) was 7.35, the Ratio Ki (Homo sapiens [1]) was > 220 and the pKi (Adenosine receptor A3) was < 4.52. The Ratio Ki (Homo sapiens [2]) was > 220, the Time (Cavia porcellus [3]) was 30 s and the survival at 50 mg/kg (Cavia porcellus [4]) was 100%. The pKi (Adenosine receptor A1) was < 5.00, the pKi (Adenosine receptor A2b) was < 5.00 and the Time (Cavia porcellus [5]) was 114 s. The Ratio Ki (Homo sapiens [6]) was > 670.

With `CN(C)CCOc1ccc(-c2nc3c([nH]2)c(=O)n(C)c(=O)n3C)cc1` the pKi (Adenosine receptor A2a) was 6.40, the Ratio Ki (Homo sapiens [1]) was 12 and the pKi (Adenosine receptor A3) was 5.03. The Ratio Ki (Homo sapiens [2]) was 4.6, the Time (Cavia porcellus [3]) was 39 s and the survival at 50 mg/kg (Cavia porcellus [4]) was 100%. The pKi (Adenosine receptor A1) was 5.74, the pKi (Adenosine receptor A2b) was 5.31 and the Time (Cavia porcellus [5]) was 111 s. For the same compound, the Ratio Ki (Homo sapiens [6]) was 24.

Compound `Cn1c(=O)c2[nH]c(-c3ccc(OCCN4CCOCC4)cc3)nc2n(C)c1=O` has a pKi (Adenosine receptor A2a) of 6.51, a Ratio Ki (Homo sapiens [1]) of 4.3 and a pKi (Adenosine receptor A3) of 5.56. It also gave a Ratio Ki (Homo sapiens [2]) of 8.3, a Time (Cavia porcellus [3]) of 45 s and a survival at 50 mg/kg (Cavia porcellus [4]) of 100%. The pKi (Adenosine receptor A1) was 5.59, the pKi (Adenosine receptor A2b) was 5.87 and the Time (Cavia porcellus [5]) was 104 s. The Ratio Ki (Homo sapiens [6]) was 8.8.

With `Cn1c(=O)c2nc[nH]c2n(C)c1=O.O` [THEOPHYLLINE] the Time (Cavia porcellus [3]) was 89 s, the survival at 50 mg/kg (Cavia porcellus [4]) was 100% and the Time (Cavia porcellus [5]) was 92 s.

With `Cn1c(=O)c2[nH]c(Cc3ccc(OCCCCl)cc3)nc2n(C)c1=O` the pKi (Adenosine receptor A2a) was < 5.00, the pKi (Adenosine receptor A3) was < 4.52 and the Time (Cavia porcellus [3]) was 44 s. For the same compound, the survival at 50 mg/kg (Cavia porcellus [4]) was 50%, the pKi (Adenosine receptor A1) was < 4.52 and the pKi (Adenosine receptor A2b) was < 5.00. The Time (Cavia porcellus [5]) was 75 s.

In the case of `CCN(CC)CCOc1ccc(-c2nc3c([nH]2)c(=O)n(C)c(=O)n3C)cc1`, the pKi (Adenosine receptor A2a) was 6.60, the Ratio Ki (Homo sapiens [1]) was 10 and the pKi (Adenosine receptor A3) was 5.17. The Ratio Ki (Homo sapiens [2]) was 6.4, the Time (Cavia porcellus [3]) was 49 s and the survival at 50 mg/kg (Cavia porcellus [4]) was 75%. The pKi (Adenosine receptor A1) was 5.80, the pKi (Adenosine receptor A2b) was 5.59 and the Time (Cavia porcellus [5]) was 115 s. The Ratio Ki (Homo sapiens [6]) was 27.

For `Cn1c(=O)c2[nH]c(Cc3ccc(OCCCN4CCC5(CC4)OCCO5)cc3)nc2n(C)c1=O`, the pKi (Adenosine receptor A2a) was 5.09, the Ratio Ki (Homo sapiens [1]) was > 1.2 and the pKi (Adenosine receptor A3) was < 4.52. For the same compound, the Ratio Ki (Homo sapiens [2]) was > 3.7, the Time (Cavia porcellus [3]) was 23 s and the survival at 50 mg/kg (Cavia porcellus [4]) was 50%. For the same compound, the pKi (Adenosine receptor A1) was < 4.52, the pKi (Adenosine receptor A2b) was < 5.00 and the Time (Cavia porcellus [5]) was 73 s. For the same compound, the Ratio Ki (Homo sapiens [6]) was > 3.7.

With `Cn1c(=O)c2[nH]c(Cc3ccc(OCCCn4ccnc4)cc3)nc2n(C)c1=O` the pKi (Adenosine receptor A2a) was 5.50, the Ratio Ki (Homo sapiens [1]) was > 3.2 and the pKi (Adenosine receptor A3) was < 4.52. For the same compound, the Ratio Ki (Homo sapiens [2]) was > 9.5, the survival at 50 mg/kg (Cavia porcellus [4]) was 50% and the pKi (Adenosine receptor A1) was < 4.52. For the same compound, the pKi (Adenosine receptor A2b) was < 5.00, the Time (Cavia porcellus [5]) was 83 s and the Ratio Ki (Homo sapiens [6]) was > 9.5.

`Cn1c(=O)c2[nH]c(-c3ccc(OCCCn4ccnc4)cc3)nc2n(C)c1=O` gave a pKi (Adenosine receptor A2a) of 7.38, a Ratio Ki (Homo sapiens [1]) of 25 and a pKi (Adenosine receptor A3) of 5.64. For the same compound, the Ratio Ki (Homo sapiens [2]) was 21, the Time (Cavia porcellus [3]) was 71 s and the survival at 50 mg/kg (Cavia porcellus [4]) was 75%. It also gave a pKi (Adenosine receptor A1) of 6.05, a pKi (Adenosine receptor A2b) of 5.98 and a Time (Cavia porcellus [5]) of 108 s. The Ratio Ki (Homo sapiens [6]) was 54.

With `Cn1c(=O)c2[nH]c(Cc3ccc(OCCCN4CCOCC4)cc3)nc2n(C)c1=O` the pKi (Adenosine receptor A2a) was < 5.00, the pKi (Adenosine receptor A3) was < 4.52 and the survival at 50 mg/kg (Cavia porcellus [4]) was 100%. The pKi (Adenosine receptor A1) was < 4.52, the pKi (Adenosine receptor A2b) was < 5.00 and the Time (Cavia porcellus [5]) was 108 s.

Work on `Cn1c(=O)c2[nH]c(-c3ccc(OCCCN4CCN(Cc5ccccc5Cl)CC4)cc3)nc2n(C)c1=O` yielded a pKi (Adenosine receptor A2a) of 6.92, a Ratio Ki (Homo sapiens [1]) of 1.4 and a pKi (Adenosine receptor A3) of 5.16. The Ratio Ki (Homo sapiens [2]) was 15, the survival at 50 mg/kg (Cavia porcellus [4]) was 100% and the pKi (Adenosine receptor A1) was 5.73. The pKi (Adenosine receptor A2b) was 6.77, the Activity (Cavia porcellus [7]) was “Active” and the Time (Cavia porcellus [5]) was 109 s. For the same compound, the Ratio Ki (Homo sapiens [6]) was 57.

In the case of `Cn1c(=O)c2[nH]c(-c3ccc(OCCN4CCCC4)cc3)nc2n(C)c1=O`, the pKi (Adenosine receptor A2a) was 6.70, the Ratio Ki (Homo sapiens [1]) was 9.9 and the pKi (Adenosine receptor A3) was 5.34. For the same compound, the Ratio Ki (Homo sapiens [2]) was 6, the Time (Cavia porcellus [3]) was 32 s and the survival at 50 mg/kg (Cavia porcellus [4]) was 100%. It also gave a pKi (Adenosine receptor A1) of 5.92, a pKi (Adenosine receptor A2b) of 5.71 and a Time (Cavia porcellus [5]) of 111 s. For the same compound, the Ratio Ki (Homo sapiens [6]) was 23.
